Assay results reported in ChEMBL document CHEMBL1135921, “Potent, orally active heterocycle-based combretastatin A-4 analogues: synthesis, structure-activity relationship, pharmacokinetics, and in vivo antitumor activity evaluation” (J Med Chem, 2002).

Key:
HCT-15 = test: Inhibition of human HCT-15 (human colon adenocarcinoma, MDR positive) cell growth; assay type: functional, cell-based
Method in brief: (§1)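 Sulforhodamine B assay following the NCI protocol. HCT-15 and NCI-H460 cells were exposed to final concentrations of 10^-11 to 10^-4 M and grown for 48 h at 37 °C in 5% CO2. […] Cells were TCA-fixed and stained, dye was solubilized in Tris, and absorbance was read. IC50 came from nonlinear regression as the geometric mean of at least two independent runs.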

Tubulin beta chain = Tubulin beta chain (Bos taurus, UniProt Q6B856); test: Concentration needed to inhibit tubulin polymerization by 50%; assay type: functional
Chain of Tubulin beta chain (Q6B856 whole entry): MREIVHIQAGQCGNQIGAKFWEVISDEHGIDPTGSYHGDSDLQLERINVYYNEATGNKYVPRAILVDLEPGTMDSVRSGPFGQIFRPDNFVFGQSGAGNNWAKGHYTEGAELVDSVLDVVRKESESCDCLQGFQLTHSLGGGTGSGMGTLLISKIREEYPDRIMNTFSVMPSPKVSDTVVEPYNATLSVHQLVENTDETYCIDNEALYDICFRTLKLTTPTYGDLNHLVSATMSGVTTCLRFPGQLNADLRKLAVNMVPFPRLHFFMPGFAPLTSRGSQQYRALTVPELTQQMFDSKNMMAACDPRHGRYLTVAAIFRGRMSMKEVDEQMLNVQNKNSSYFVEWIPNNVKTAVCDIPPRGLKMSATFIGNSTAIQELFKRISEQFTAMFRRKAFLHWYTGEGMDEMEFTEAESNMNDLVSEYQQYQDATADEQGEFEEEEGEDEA
Method in brief: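 Microtubule protein was purified from bovine brain, or purified tubulin in glycerol was used. Tubulin, buffer and GTP were prechilled to 4 °C, then added to wells containing drug or solvent. Polymerization ran at 37 °C, with light scattering followed at 340 nm for 30 min. The degree of polymerization was taken from the AUC of the profile. IC50 came from nonlinear regression as the geometric mean of at least two independent runs.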

NCI-H460 = test: Inhibition of human NCI-H460 (human lung large cell carcinoma, MDR negative) cell growth; assay type: functional, cell-based; method in brief: as §1
[1] = Bioavailability; assay type: ADME, organism-based; conditions: eutheria, in vivo
Method in brief: (§2)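 Two animals were used in each dosing group, each given 5 mg/kg either orally or iv. Plasma Cmax, oral AUC and bioavailability are the average of the two animals.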

[2] = The oral Area under the plasma concentration curve(AUC) measured;when administered perorally; assay type: ADME; method in brief: as §2
[3] = Maximum concentration of compound present in plasma measured; assay type: ADME, organism-based; method in brief: as §2
[4] = Oral bioavailability in dog; assay type: ADME, organism-based, Canis lupus familiaris; conditions: in vivo; method in brief: as §2
[5] = Oral bioavailability in monkey; assay type: ADME, organism-based; conditions: primates, in vivo; method in brief: as §2
[6] = Oral bioavailability in mouse; assay type: ADME, organism-based; conditions: in vivo; method in brief: as §2
[7] = The oral Area under the plasma concentration curve(AUC) measured;when administered as perorally; assay type: ADME; method in brief: as §2

Compound	IC50 (HCT-15) [nM]	IC50 (Tubulin beta chain) [nM]	IC50 (NCI-H460) [nM]	bioavailability [1] [%]	AUC [2] [ng·h/mL]	Cmax [3] [ng/mL]	bioavailability [4] [%]	bioavailability [5] [%]	bioavailability [6] [%]	AUC [7] [ng·h/mL]
COc1ccc(-c2cncn2-c2cc(OC)c(OC)c(OC)c2)cc1N	69	7700	63	–	–	–	–	–	–	–
COc1cc(-c2c(-c3ccc4c(ccn4C)c3)ncn2C)cc(OC)c1OC	27	–	51	2.5	112	70	–	–	–	–
COc1cc(-c2ncoc2-c2ccc(N(C)C)cc2)cc(OC)c1OC	18	870	41	–	–	–	–	–	–	–
COc1cc(-c2ncn(C)c2-c2ccc3ccn(C)c3c2)cc(OC)c1OC	20	2000	32	32	461	169	44.5	12.5	24.2	–
COc1cc(-n2cncc2-c2ccc3c(c2)CCN3C)cc(OC)c1OC	58	48000	150	–	–	–	–	–	–	–
COc1cc(-c2cncn2-c2ccc(N(C)C)cc2)cc(OC)c1OC	333	130000	589	0.01	–	< 10	–	–	–	–
COc1cc(-n2cncc2-c2ccc(N)cc2)cc(OC)c1OC	7260	–	8550	–	–	–	–	–	–	–
COc1ccc(-c2ccnn2-c2cc(OC)c(OC)c(OC)c2)cc1N	28	–	33	–	–	–	–	–	–	–
COc1ccc(-c2cncn2-c2cc(OC)c(OC)c(OC)c2)cc1O	89	7600	61	–	–	–	–	–	–	–
COc1cc(-n2ccnc2-c2ccc(N(C)C)cc2)cc(OC)c1OC	80	35000	270	–	–	–	–	–	–	–
COc1cc(-n2cncc2-c2ccc(N(C)C)cc2)cc(OC)c1OC	36	23000	79	–	–	–	–	–	–	–
COc1cc(-n2cncc2-c2ccc3[nH]ccc3c2)cc(OC)c1OC	350	71000	540	–	–	–	–	–	–	–
COc1ccc(-c2ncoc2-c2cc(OC)c3c(c2)OCO3)cc1N	76	–	53	–	–	–	–	–	–	–
COc1cc(-c2ncn(C)c2-c2cc(F)c3c(ccn3C)c2)cc(OC)c1OC	27	–	23	12.3	340	209	–	–	–	–
COc1ccc(-c2ncn(C)c2-c2cc(OC)c(OC)c(OC)c2)cc1N	79	–	34	29.9	1500	623	–	–	–	–
COc1cc(-c2[nH]c(-c3ccoc3)nc2-c2ccc(N(C)C)cc2)cc(OC)c1OC	67	–	190	–	–	–	–	–	–	–
COc1ccc(-c2nc(C)oc2-c2cc(OC)c(OC)c(OC)c2)cc1O	15	–	35	–	–	–	–	–	–	–
COc1ccc(-c2c(-c3cc(OC)c(OC)c(OC)c3)ncn2C)cc1N	220	31000	170	82.3	10800	3860	45.8	91.2	89.7	–
COc1cc(-c2nccnc2-c2ccc(N(C)C)cc2)cc(OC)c1OC	303	–	707	–	–	–	–	–	–	–

Now those with a lower IC50 (HCT-15), led by results:

IC50 (HCT-15) [nM]	IC50 (Tubulin beta chain) [nM]	IC50 (NCI-H460) [nM]	bioavailability [1] [%]	AUC [2] [ng·h/mL]	Cmax [3] [ng/mL]	bioavailability [4] [%]	bioavailability [5] [%]	bioavailability [6] [%]	AUC [7] [ng·h/mL]	Compound
8.1	680	8.5	45	< 218	< 74	–	–	–	–	COc1ccc(-c2[nH]cnc2-c2cc(OC)c(OC)c(OC)c2)cc1N
4.4	3700	2	1.3	16.2	15.1	–	–	–	–	COc1cc(-c2[nH]cnc2-c2ccc(N(C)C)cc2)cc(OC)c1OC
7.8	2800	7.2	–	–	–	–	–	–	–	COc1ccc(-c2[nH]cnc2-c2cc(OC)c(OC)c(OC)c2)cc1
10	730	11	–	–	–	–	–	–	–	COc1ccc(-c2[nH]cnc2-c2cc(OC)c(OC)c(OC)c2)cc1O
2.2	980	2.3	–	–	–	–	–	–	–	COc1ccc(-c2ocnc2-c2cc(OC)c(OC)c(OC)c2)cc1O
14	1800	19	–	–	–	–	–	–	–	COc1cc(-n2cncc2-c2ccc3c(ccn3C)c2)cc(OC)c1OC
7.2	–	11	0	–	–	–	–	–	–	COc1ccc(-c2ncoc2-c2cc(OC)c(OC)c(OC)c2)cc1N
1.7	1100	1.8	0.31	14.2	< 10	–	–	–	–	COc1cc(-c2[nH]cnc2-c2ccc3ccn(C)c3c2)cc(OC)c1OC
11	920	9.2	0.5	–	22	–	–	–	12	COc1ccc(-c2ocnc2-c2cc(OC)c(OC)c(OC)c2)cc1N
12	–	12	10.2	220	130	–	–	–	–	COc1cc(-c2ncn(C)c2-c2cc(Cl)c3c(ccn3C)c2)cc(OC)c1OC
3.8	–	3.8	–	–	–	–	–	–	–	COc1ccc(-c2[nH]cnc2-c2cc(OC)c(OC)c(OC)c2)cc1F
7.4	790	12	–	–	–	–	–	–	–	COc1cc(-c2ncoc2-c2ccc3c(ccn3C)c2)cc(OC)c1OC
